In ChEMBL document CHEMBL2346664, “Synthesis, characterization and in vitro anticancer evaluation of novel 1,2,4-triazolin-3-one derivatives” (2013):

How the values were obtained:
Format in all cases: functional
[1] = test system: UACC-62; assay: Growth inhibition of human UACC62 cells assessed as cell growth at 10 '-6 M after 48 hrs by sulforhodamine B assay; conditions: UACC-62, 48 h, read-out: Activity
[2] = test system: SK-MEL-2; assay: Growth inhibition of human SK-MEL-2 cells assessed as growth inhibition at 10 uM after 48 hrs by sulforhodamine B assay; conditions: SK-MEL-2, 48 h, read-out: GI
[3] = test system: LOX IMVI; assay: Growth inhibition of human LOXIMVI cells assessed as growth inhibition at 10 uM after 48 hrs by sulforhodamine B assay; conditions: read-out: GI
[4] = test system: RPMI-8226; assay: Growth inhibition of human RPMI8226 cells assessed as cell growth at 10 '-6 M after 48 hrs by sulforhodamine B assay; conditions: RPMI-8226, 48 h, read-out: Activity
[5] = test system: MCF7; assay: Growth inhibition of human MCF7 cells assessed as cell growth at 10 '-7 M after 48 hrs by sulforhodamine B assay; conditions: MCF7, 48 h, read-out: Activity
[6] = test system: 786-0; assay: Growth inhibition of human 786-0 cells assessed as cell growth at 10 '-7 M after 48 hrs by sulforhodamine B assay; conditions: 786-0, 48 h, read-out: Activity
Summary of the method: (§1)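 Percent growth at each of the five concentrations of the 48 h continuous-exposure NCI SRB screen. Drug stocks were in DMSO at 400× the top final concentration and diluted in medium with gentamicin. Growth was calculated as [(Ti-Tz)/(C-Tz)]×100 when Ti ≥ Tz, or [(Ti-Tz)/Tz]×100 when Ti < Tz. Tz plates were fixed at drug addition; untreated wells served as control. Absorbance was read at 515 nm.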

[7] = test system: OVCAR-3; assay: Growth inhibition of human OVCAR3 cells assessed as cell growth at 10 '-7 M after 48 hrs by sulforhodamine B assay; conditions: OVCAR-3, 48 h, read-out: Activity
[8] = test system: SW-620; assay: Growth inhibition of human SW620 cells assessed as cell growth at 10 '-4 M after 48 hrs by sulforhodamine B assay; conditions: SW-620, 48 h, read-out: Activity
[9] = test system: A549; assay: Growth inhibition of human A549 cells assessed as cell growth at 10 '-8 M after 48 hrs by sulforhodamine B assay; conditions: A549, 48 h, read-out: Activity; summary of the method: as §1
[10] = test system: HL-60(TB); assay: Growth inhibition of human HL-60(TB) cells assessed as cell growth at 10 '-8 M after 48 hrs by sulforhodamine B assay; conditions: HL-60, 48 h, read-out: Activity
Summary of the method: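 Five-dose NCI protocol with final concentrations of 0.01–100 µM and drug diluted from a DMSO stock (400× the top concentration) in medium with gentamicin. Cells were pre-incubated 24 h, then exposed 48 h at 37 °C. Suspension cells were fixed with 16% final TCA, SRB-stained and read at 515 nm. Percentage growth at each level was [(Ti−Tz)/(C−Tz)]×100, or [(Ti−Tz)/Tz]×100 when Ti < Tz.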

[11] = test system: MDA-MB-231; assay: Growth inhibition of human MDA-MB-231 cells after 48 hrs by sulforhodamine B assay; conditions: MDA-MB-231, 48 h
Summary of the method: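 NCI 60-cell-line five-dose screen. Cells were plated at 5,000–40,000/well by doubling time and grown 24 h at 37 °C, 5% CO2. Time-zero plates were TCA-fixed. Drug from DMSO stock was tested at 0.01, 0.1, 1, 10 and 100 µM final for 48 h continuous exposure. Read-out was SRB at 515 nm. GI50 is the concentration giving 50% reduction in net protein increase versus untreated control.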

[12] = test system: A498; assay: Growth inhibition of human A498 cells assessed as cell growth at 10 '-5 M after 48 hrs by sulforhodamine B assay; conditions: A498, 48 h, read-out: Activity; summary of the method: as §1
[13] = test system: OVCAR-4; assay: Growth inhibition of human OVCAR4 cells assessed as cell growth at 10 '-5 M after 48 hrs by sulforhodamine B assay; conditions: OVCAR-4, 48 h, read-out: Activity
[14] = test system: RPMI-8226; assay: Growth inhibition of human RPMI8226 cells after 48 hrs by sulforhodamine B assay; conditions: RPMI-8226, 48 h
[15] = test system: NCI-H522; assay: Growth inhibition of human NCI-H522 cells assessed as cell growth at 10 '-7 M after 48 hrs by sulforhodamine B assay; conditions: NCI-H522, 48 h, read-out: Activity
[16] = test system: A498; assay: Growth inhibition of human A498 cells assessed as cell growth at 10 '-8 M after 48 hrs by sulforhodamine B assay; conditions: A498, 48 h, read-out: Activity; summary of the method: as §1
[17] = test system: Malme-3M; assay: Growth inhibition of human MALME-3M cells assessed as cell growth at 10 '-5 M after 48 hrs by sulforhodamine B assay; conditions: read-out: Activity
[18] = test system: LOX IMVI; assay: Growth inhibition of human LOXIMVI cells assessed as cell growth at 10 '-5 M after 48 hrs by sulforhodamine B assay; conditions: read-out: Activity
[19] = test system: KM12; assay: Growth inhibition of human KM12 cells assessed as cell growth at 10 '-8 M after 48 hrs by sulforhodamine B assay; conditions: KM12, 48 h, read-out: Activity
[20] = test system: HT-29; assay: Growth inhibition of human HT-29 cells assessed as cell growth at 10 '-8 M after 48 hrs by sulforhodamine B assay; conditions: HT-29, 48 h, read-out: Activity
[21] = test system: HOP-92; assay: Growth inhibition of human HOP92 cells assessed as cell growth at 10 '-8 M after 48 hrs by sulforhodamine B assay; conditions: HOP-92, 48 h, read-out: Activity
[22] = read-out: LD50 (the source's name)

`Cc1cc(=O)oc2cc(OCCn3c(C)nn(-c4ccc(Cl)cc4)c3=O)ccc12` gave a growth at 1 µM [1] of 61%, an inhibition of growth at 10 µM [2] of 96.5% and an inhibition of growth at 10 µM [3] of 52%. It also gave a growth at 1 µM [4] of 95%, a growth at 0.1 µM [5] of 93% and a growth at 0.1 µM [6] of 104%. The growth at 0.1 µM [7] was 110%, the growth at 100 µM [8] was 25% and the growth at 0.01 µM [9] was 97%. It also gave a growth at 0.01 µM [10] of 101%, a GI50 [11] of 4.53 µM and a TGI [11] greater than 1000 nM. It also gave a CC50 [11, 22] greater than 1000 nM, a growth at 10 µM [12] of 8% and a growth at 10 µM [13] of -1%. It also gave a GI50 [14] of 1100 nM, a TGI [14] greater than 1000 nM and a CC50 [14, 22] greater than 1000 nM. For the same compound, the growth at 0.1 µM [15] was 96%, the growth at 0.01 µM [16] was 81% and the growth at 10 µM [17] was 28%. It also gave a growth at 10 µM [18] of 39%, a growth at 0.01 µM [19] of 104% and a growth at 0.01 µM [20] of 104%. For the same compound, the growth at 0.01 µM [21] was 87%.
